Data reported in article PMC6929040 (ACS Synthetic Biology, 2019).
“Also recorded” adds a separate entry of the source.

Legend:
[1] = biological target: human 5-HTR4b (Homo sapiens, UniProt Q13639); experiment: Luciferase-based 5-HTR4b assay in yeast; format: cell-based; settings: for anti-infection library screening result (Z-score): 403-member library; for anti-infection library screening result (Z-score) / natural products library screening result (Z-score normalized to serotonin): singlets; for natural products library screening result (Z-score normalized to serotonin): 803-member library; for confirmation as 5-HTR4b ligand by dose response curves: 5-HTR4b assay strain vs control strain with blank plasmid in lieu of 5-HTR4b
[2] = tested on: human colon epithelial cells (Caco-2); experiment: Cell migration assay; format: cell-based; settings: Caco-2, 10 μM, 48 h, vs PBS control
Outline: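 Caco-2 cells grown at 37 °C, 5% CO2 in high-glucose DMEM with 10% FBS and 1% penicillin-streptomycin. Cells at (1–2) × 10^5 cells/mL were seeded into both wells of culture inserts and left overnight to attach. Inserts were then removed and cells washed twice with PBS. […] Imaged at 0, 24 and 48 h, and the cell-free zone was measured.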

[3] = tested on: human colon epithelial cells (Caco-2); experiment: Colon cell wound healing scratch assay; format: cell-based; settings: Caco-2 scratch assay, 10 μM, 48 h, vs PBS control
[4] = tested on: yeast (PPY1808); experiment: Toxicity assessment in yeast; format: cell-based, Saccharomyces cerevisiae; settings: yeast incubated 2.5 h, 0, 10 μM, 100 μM

Sequence of human 5-HTR4b (Q13639 whole entry): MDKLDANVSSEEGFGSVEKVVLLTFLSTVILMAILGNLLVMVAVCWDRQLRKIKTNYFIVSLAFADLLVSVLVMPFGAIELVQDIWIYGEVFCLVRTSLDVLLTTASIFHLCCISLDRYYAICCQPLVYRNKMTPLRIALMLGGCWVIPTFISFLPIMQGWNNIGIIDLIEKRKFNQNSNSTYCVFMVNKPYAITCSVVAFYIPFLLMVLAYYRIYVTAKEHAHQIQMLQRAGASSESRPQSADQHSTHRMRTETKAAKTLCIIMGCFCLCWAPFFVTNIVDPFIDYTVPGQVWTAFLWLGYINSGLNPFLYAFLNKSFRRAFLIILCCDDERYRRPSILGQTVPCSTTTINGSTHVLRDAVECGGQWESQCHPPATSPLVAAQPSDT

Row | SMILES | natural products library screening result (Z-score normalized to serotonin) ([1]; 10 μM) | confirmation as 5-HTR4b ligand by dose response curves [1] | further results
1 | Cc1nc(Nc2ccc(F)cc2)nc(N2CCc3ccccc3C2C)c1C (centres unmarked) [revaprazan] | – | – | anti-infection library screening result (Z-score) ([1]; 1 μM): hits; cell motility (cell migration) [2]: statistically significantly different than the PBS control (P < 0.01); cell motility (cell migration) ([2]; listed as Revaprazan): significantly (P < 0.01) increase cell motility; wound healing [3]: statistically significant increase in wound healing (P < 0.05); also recorded: statistically significantly different than the PBS control (P < 0.05); toxicity to yeast [4]: toxic at high concentrations
2 | CN(C)CCc1ccc(O)cc1 [hordenine] | hits | – | anti-infection library screening result (Z-score) ([1]; 10 μM): hits; cell motility (cell migration) [2]: significantly (P < 0.01) increase cell motility; also recorded: statistically significantly different than the PBS control (P < 0.01); wound healing [3]: statistically significant increase in wound healing (P < 0.05); also recorded: statistically significantly different than the PBS control (P < 0.05)
3 | CCOc1ccc2nc3cc(N)ccc3c(N)c2c1 [ethacridine] | – | – | anti-infection library screening result (Z-score) ([1]; 10 μM): hits; cell motility (cell migration) [2]: did not result in a significant increase; wound healing [3]: did not result in a significant increase; toxicity to yeast [4]: toxic at high concentrations
4 | O=c1c(-c2ccc(O)cc2)coc2cc(O[C@@H]3O[C@H](CO)[C@@H](O)[C@H](O)[C@H]3O)cc(O)c12 [genistin] | hits | could not confirm | –
5 | COc1ccc(-c2oc3c(CC=C(C)C)c(O)cc(O)c3c(=O)c2O[C@@H]2O[C@@H](C)[C@H](O)[C@@H](O)[C@H]2O)cc1 [baohuoside I] | hits | could not confirm | –
6 | NCCc1c[nH]c2ccc(O)cc12 [serotonin] | hits | – | signal increase after activation ([1]; pH = 7, 100 mg/L serotonin, 2 h ligand incubation, 30 min luciferase substrate incubation): 38 fold
7 | CC1(C)C2CCC1(C)C(O)C2 (centres unmarked) [borneol] | – | could not confirm | anti-infection library screening result (Z-score) ([1]; 1 μM): hits
8 | O=c1c2cc(O[C@@H]3O[C@H](CO)[C@@H](O)[C@H](O)[C@H]3O)c(O)cc2oc2cc(O)c([C@@H]3O[C@H](CO)[C@@H](O)[C@H](O)[C@H]3O)c(O)c12 [neomangiferin] | hits | could not confirm | –
9 | CN[C@@H]1[C@@H](O)[C@@H](O[C@@H]2[C@@H](O)[C@H](O[C@H]3O[C@H](CN)[C@@H](O)[C@H](O)[C@H]3O)[C@@H](N)C[C@H]2NC(=O)[C@@H](O)CN)OC[C@]1(C)O [isepamicin] | – | could not confirm | anti-infection library screening result (Z-score) ([1]; 1 μM): hits
10 | NCCc1c[nH]c2ccccc12 [tryptamine] | hits | confirmed | –
11 | CC[n+]1c(-c2ccccc2)c2cc(N)ccc2c2ccc(N)cc21 [ethidium bromide] | – | could not confirm | anti-infection library screening result (Z-score) ([1]; 10 μM): hits
12 | Nc1ccc2cc3ccc(N)cc3nc2c1 [proflavine] | – | – | anti-infection library screening result (Z-score) ([1]; 10 μM): hits; cell motility (cell migration) [2]: did not result in a significant increase; wound healing [3]: did not result in a significant increase; toxicity to yeast [4]: toxic at high concentrations

Continued, in another order:

Row | natural products library screening result (Z-score normalized to serotonin) ([1]; 10 μM) | confirmation as 5-HTR4b ligand by dose response curves [1] | SMILES | further results
13 | hits | could not confirm | O=c1cc(-c2ccccc2)oc2cc(O)c(O)c(O)c12 [baicalein] | –
14 | hits | confirmed | NC(Cc1c[nH]c2ccc(O)cc12)C(=O)O [5-HTP, D/L-5-hydroxytryptophan] | –
15 | hits | – | O=C(CC1NCCCC1O)Cn1cnc2cc(Br)c(Cl)cc2c1=O (centres unmarked) [halofuginone] | cell motility (cell migration) [2]: results only in increased wound healing; wound healing [3]: statistically significant increase in wound healing (P < 0.05); also recorded: statistically significantly different than the PBS control (P < 0.05)
16 | hits | could not confirm | O=C(O)CCCc1c[nH]c2ccccc12 [3-indolebutyric acid] | –
17 | hits | could not confirm | CCn1cc(C(=O)O)c(=O)c2ccc(C)nc21 [nalidixic acid] | –
18 | – | could not confirm | O=C(Nc1ccc(O)cc1)c1ccccc1O [osalmid] | anti-infection library screening result (Z-score) ([1]; 1 μM): hits
19 | hits | – | N[C@@H](Cc1c[nH]c2ccc(O)cc12)C(=O)O [L-5-HTP, L-5-hydroxytryptophan] | –
